The values below come from ChEMBL document CHEMBL5096186, “Design, Synthesis, and Biological Evaluation of Novel Pyrimido[4,5-b]indole Derivatives Against Gram-Negative Multidrug-Resistant Pathogens” (J Med Chem, 2021).

The term MIC denotes the lowest concentration that inhibits growth of the organism. One may read the inhibition as the change of the read-out against control, counted positive when it falls. In general, IC50 refers to the concentration needed to halve the response being measured.

The subject of data set [1] is Staphylococcus aureus. As to the kind of experiment: Antibacterial activity against methicillin-resistant Staphylococcus aureus strains 15 1 to 4 assessed as reduction in bacterial growth incubated for 18 to 20 hrs by CLSI based microdilution method. The format is functional. Conditions: time 18-20 hrs. The gist of the method: (§1)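 Broth microdilution per CLSI. Compounds dissolved in DMSO (levofloxacin and meropenem in water) as 64 μg/mL stock, then serial twofold dilutions in broth giving 64 to 0.008 μg/mL. […] Clinical isolates tested as several strains per group; racemic GP-1 served as positive control; values given as MIC ranges.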
In general terms: Dilution methods test growth across graded concentrations, often in twofold steps.

For data set [2], the system named is Staphylococcus aureus. Put plainly: Antibacterial activity against methicillin-sensitive Staphylococcus aureus strains 15 1 to 4 assessed as reduction in bacterial growth incubated for 18 to 20 hrs by CLSI based microdilution method. In kind it is functional. The conditions noted are these: time 18-20 hrs. The gist of the method:
as §1

Data set [3] relates to Staphylococcus epidermidis. As to the kind of experiment: Antibacterial activity against methicillin-sensitive Staphylococcus epidermidis strains 15 1 to 4 assessed as reduction in bacterial growth incubated for 18 to 20 hrs by CLSI based microdilution method. In kind it is functional. The conditions noted are these: time 18-20 hrs. A digest of the protocol: as §1
The subject of data set [4] is Escherichia coli. Put plainly: Antibacterial activity against ESBL-producing Escherichia coli ATCC 35218 strains 15 1 to 3 assessed as reduction in bacterial growth incubated for 18 to 20 hrs by CLSI based microdilution method. The format is functional. Conditions: time 18-20 hrs. The gist of the method:
(§2)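 CLSI broth microdilution. Compounds in DMSO (levofloxacin and meropenem in water), serial twofold dilutions in broth, 64 to 0.008 μg/mL. […] Results reported as MIC ranges across strains.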

Data set [5] deals with Escherichia coli. Put plainly: Antibacterial activity against Escherichia coli ATCC 35218 strains 15 1 to 3 assessed as reduction in bacterial growth incubated for 18 to 20 hrs by CLSI based microdilution method. The format is functional. The conditions noted are these: time 18-20 hrs. The gist of the method:
as §2

Data set [6] concerns Pseudomonas aeruginosa. As to the kind of experiment: Antibacterial activity against multidrug resistant Pseudomonas aeruginosa strains 15 1 to 3 assessed as reduction in bacterial growth incubated for 18 to 20 hrs by CLSI based microdilution method. In kind it is functional. Conditions: time 18-20 hrs. The gist of the method: as §1
For data set [7], the target named is hERG (KCNH2) potassium channel (Homo sapiens, UniProt Q12809). Put plainly: Inhibition of hERG potassium channel assessed as maximum inhibition rate at 40 uM at -80 mV holding potential incubated for 120 seconds by whole cell-automated voltage clamp analysis assay relative to control. The format is toxicity. Conditions: time 120 sec. A digest of the protocol:
(§3)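 Automated whole-cell patch clamp, holding potential −80 mV. Voltage protocol applied every 20 s. Baseline set with external solution containing 0.1% DMSO and stabilised 3 min. Compound applied until steady state, at least 3 min, then washout. Maximum tested concentration 40 μM, or 3 μM for cisapride as positive control.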

For data set [8], the target named is Voltage-gated inwardly rectifying potassium channel KCNH2 (Homo sapiens, UniProt Q12809). As to the kind of experiment: Inhibition of hERG potassium channel assessed as […] at -80 mV holding potential incubated for 120 seconds by whole cell-automated voltage clamp analysis assay. In kind it is toxicity. A digest of the protocol: as §3
In general terms: The hERG channel carries a current that helps repolarise heart muscle cells.

The subject of data set [9] is Escherichia coli. Put plainly: Antibacterial activity against ESBL-producing multidrug resistant Escherichia coli assessed as reduction in bacterial growth incubated for 18 to 20 hrs by CLSI based microdilution method. The format is functional. The conditions noted are these: time 18-20 hrs. A digest of the protocol:
as §1

Data set [10] has as its system Escherichia coli. As to the kind of experiment: Antibacterial activity against multidrug resistant wild type Escherichia coli ATCC BAA-2340 assessed as reduction in bacterial growth incubated for 18 to 20 hrs by CLSI based microdilution method. The format is functional. The conditions noted are these: time 18-20 hrs. The gist of the method: as §1
Data set [11] deals with Escherichia coli. As to the kind of experiment: Antibacterial activity against multidrug resistant wild type Escherichia coli NCTC 13353 assessed as reduction in bacterial growth incubated for 18 to 20 hrs by CLSI based microdilution method. In kind it is functional. The conditions noted are these: time 18-20 hrs. The gist of the method:
as §1

Data set [12] concerns Klebsiella pneumoniae. As to the kind of experiment: Antibacterial activity against KPC2-producing multidrug resistant Klebsiella pneumoniae assessed as reduction in bacterial growth incubated for 18 to 20 hrs by CLSI based microdilution method. The format is functional. Conditions: time 18-20 hrs. A digest of the protocol: as §1
In data set [13] the test system is Klebsiella pneumoniae. As to the kind of experiment: Antibacterial activity agains wild type Klebsiella pneumoniae ATCC BAA-1705 assessed as reduction in bacterial growth incubated for 18 to 20 hrs by CLSI based microdilution method. The format is functional. Conditions: time 18-20 hrs. A digest of the protocol:
as §2

Data set [14] concerns Klebsiella pneumoniae. Put plainly: Antibacterial activity agains wild type Klebsiella pneumoniae ATCC BAA-2470 assessed as reduction in bacterial growth incubated for 18 to 20 hrs by CLSI based microdilution method. In kind it is functional. The conditions noted are these: time 18-20 hrs. The gist of the method:
as §1

Data set [15] deals with Acinetobacter baumannii. Put plainly: Antibacterial activity agains OXA23-producing multidrug resistant Acinetobacter baumannii assessed as reduction in bacterial growth incubated for 18 to 20 hrs by CLSI based microdilution method. The conditions noted are these: time 18-20 hrs. The format is functional. A digest of the protocol:
as §1

Data set [16] concerns Acinetobacter baumannii. As to the kind of experiment: Antibacterial activity against wild type Acinetobacter baumannii NCTC 13304 assessed as reduction in bacterial growth incubated for 18 to 20 hrs by CLSI based microdilution method. The format is functional. Conditions: time 18-20 hrs. The gist of the method: as §1
Data set [17] relates to Pseudomonas aeruginosa. Put plainly: Antibacterial activity against IMP4-producing multidrug resistant Pseudomonas aeruginosa assessed as reduction in bacterial growth incubated for 18 to 20 hrs by CLSI based microdilution method. The format is functional. Conditions: time 18-20 hrs. A digest of the protocol:
as §1

Data set [18] has as its system Pseudomonas aeruginosa. Put plainly: Antibacterial activity against wild type Pseudomonas aeruginosa ATCC 27853 assessed as reduction in bacterial growth incubated for 18 to 20 hrs by CLSI based microdilution method. The format is functional. The conditions noted are these: time 18-20 hrs. The gist of the method: as §2

In brackets after ≈: the same amount, converted by molar mass.

Sequence of hERG (KCNH2) potassium channel (Q12809 whole entry): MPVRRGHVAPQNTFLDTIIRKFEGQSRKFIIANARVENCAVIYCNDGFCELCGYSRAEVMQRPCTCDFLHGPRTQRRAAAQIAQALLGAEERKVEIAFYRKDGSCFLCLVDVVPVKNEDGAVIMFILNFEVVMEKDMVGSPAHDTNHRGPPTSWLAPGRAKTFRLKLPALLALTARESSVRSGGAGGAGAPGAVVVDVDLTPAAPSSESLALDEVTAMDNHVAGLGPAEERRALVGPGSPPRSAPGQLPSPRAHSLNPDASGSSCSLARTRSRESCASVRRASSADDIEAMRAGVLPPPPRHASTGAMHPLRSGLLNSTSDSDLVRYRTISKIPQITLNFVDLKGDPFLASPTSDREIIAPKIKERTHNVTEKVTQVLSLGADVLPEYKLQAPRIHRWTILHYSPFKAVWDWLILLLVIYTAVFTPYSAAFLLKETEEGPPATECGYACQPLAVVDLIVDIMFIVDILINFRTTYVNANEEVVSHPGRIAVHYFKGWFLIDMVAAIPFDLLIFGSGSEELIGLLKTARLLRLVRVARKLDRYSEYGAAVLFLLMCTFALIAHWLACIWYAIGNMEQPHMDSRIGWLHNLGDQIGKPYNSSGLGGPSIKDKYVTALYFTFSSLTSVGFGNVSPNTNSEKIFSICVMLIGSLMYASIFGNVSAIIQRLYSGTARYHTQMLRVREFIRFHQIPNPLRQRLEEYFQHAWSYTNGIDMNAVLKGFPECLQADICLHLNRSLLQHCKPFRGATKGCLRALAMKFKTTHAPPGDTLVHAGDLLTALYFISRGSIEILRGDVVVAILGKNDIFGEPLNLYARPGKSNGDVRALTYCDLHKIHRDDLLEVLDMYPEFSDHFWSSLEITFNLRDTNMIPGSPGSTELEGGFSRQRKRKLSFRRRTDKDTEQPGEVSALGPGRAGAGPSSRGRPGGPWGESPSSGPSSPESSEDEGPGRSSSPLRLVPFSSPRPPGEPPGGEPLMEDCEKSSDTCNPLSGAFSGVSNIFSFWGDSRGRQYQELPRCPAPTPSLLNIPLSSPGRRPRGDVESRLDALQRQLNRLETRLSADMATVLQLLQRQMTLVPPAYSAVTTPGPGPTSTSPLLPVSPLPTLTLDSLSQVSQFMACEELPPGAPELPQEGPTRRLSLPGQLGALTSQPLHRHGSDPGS
Sequence of Voltage-gated inwardly rectifying potassium channel KCNH2 (Q12809 whole entry): as above

Turning to `CNc1cc(F)cc2c1[nH]c1nc(Oc3cnc(C)nc3)nc(N3CC(=C(CO)C(C)C)C3)c12`, the MIC in [1] is below 0.03 µg/mL; in data set [2] it was below 0.008 µg/mL; in [3], below 0.03 µg/mL; in data set [4] it was 0.5 µg/mL (≈ 1.08 µM); in data set [5] it was 0.125 µg/mL (≈ 0.27 µM); in data set [6], at least 64 µg/mL.

As to `CCC(CO)=C1CN(c2nc(C(=O)Nc3cnc(C)nc3)nc3[nH]c4c(NC)cc(F)cc4c23)C1`, the MIC in [4] and in data set [5] was above 64 µg/mL throughout.

Consider `CCC(CN)=C1CN(c2nc(Oc3cnc(C(C)(C)O)nc3)nc3[nH]c4c(NC)cc(F)cc4c23)C1`, for which the MIC in [2] was below 0.008 µg/mL; in [3], below 0.008 µg/mL; in [4], 1 µg/mL (≈ 2.03 µM); in [5], 0.5 µg/mL (≈ 1.02 µM); in data set [6] it was above 16 µg/mL.

In the case of `CNc1cc(F)cc2c1[nH]c1nc(Oc3cnc(C)nc3)nc(N3CC/C(=C(/F)CN)C3)c12`, the MIC in data set [1] is 0.008 µg/mL (≈ 0.0177 µM); in data set [2], below 0.008 µg/mL; in [3], below 0.008 µg/mL; in [4], 0.125 µg/mL (≈ 0.276 µM); in data set [5], 0.06 µg/mL (≈ 0.133 µM); in [6], 2 µg/mL (≈ 4.42 µM).

Consider `CNc1cc(F)cc2c1[nH]c1nc(Oc3cnc(C)nc3)nc(N3CC(=C(Br)CN)C3)c12`, for which the MIC is below 0.008 µg/mL in [2]; below 0.008 µg/mL in data set [3]; 0.06 µg/mL (≈ 0.12 µM) in [4]; 0.015 µg/mL (≈ 0.03 µM) in data set [5]; 2 µg/mL (≈ 4.01 µM) in data set [6].

For the molecule `CNc1cc(F)cc2c1[nH]c1nc(Oc3cnc(C)nc3)nc(N3CC(=C(Cl)CN)C3)c12`, the MIC was below 0.008 µg/mL in data set [2]; below 0.008 µg/mL in [3]; 1 µg/mL (≈ 2.2 µM) in [4]; 0.25 µg/mL (≈ 0.55 µM) in data set [5]; 8 µg/mL (≈ 17.6 µM) in data set [6]. Moreover, in data set [7], the inhibition at 2 min, 40 µM amounted to 34.3%. Further, in [8], the IC50 was above 40 µM.

In the case of `CNc1cc(F)cc2c1[nH]c1nc(Oc3cnc(C)nc3)nc(N3CC(=C(C)CN)C3)c12`, the MIC is below 0.008 µg/mL in data set [2]; below 0.008 µg/mL in data set [3]; 2 µg/mL (≈ 4.6 µM) in data set [4]; 0.06 µg/mL (≈ 0.138 µM) in data set [5]; above 4 µg/mL in [6]. Besides, the inhibition at 2 min, 40 µM in [7] was 4.8%. Also, in [8], the IC50 was above 40 µM.

On to `CCC(CN)=C1CN(c2nc(Oc3cnc(C)nc3)nc3[nH]c4c(NC)cc(F)c(F)c4c23)C1`, for which the MIC in [1] was 0.25 µg/mL (≈ 0.536 µM); in [2] it was 0.25 µg/mL (≈ 0.536 µM); in data set [3], below 0.03 µg/mL; in data set [4], 64 µg/mL (≈ 137 µM); in data set [5], 0.5 µg/mL (≈ 1.07 µM); in data set [6], above 64 µg/mL.

For `CCC(CN)=C1CN(c2nc(Oc3cnc(C4CC4)nc3)nc3[nH]c4c(NC)cc(F)cc4c23)C1`, the MIC in [2] is below 0.008 µg/mL; in data set [3], below 0.008 µg/mL; in [4], 0.03 µg/mL (≈ 0.0632 µM); in [5], 0.015 µg/mL (≈ 0.0316 µM); in data set [6] it was 0.5 µg/mL (≈ 1.05 µM). Also, the inhibition at 2 min, 40 µM in [7] amounted to 62%. For the same molecule, in data set [8], the IC50 turned out to be 23.4 µM.

Regarding `[2H]C([2H])([2H])Nc1cc(F)cc2c1[nH]c1nc(Oc3cnc(C)nc3)nc(N3CC(=C(C)[C@H](C)N)C3)c12`, the MIC in [9] turned out to be 0.5 µg/mL (≈ 1.11 µM); in data set [10], 0.5 µg/mL (≈ 1.11 µM); in data set [11], 0.125 µg/mL (≈ 0.277 µM); in [12], 2 µg/mL (≈ 4.43 µM); in data set [13] it was 8 µg/mL (≈ 17.7 µM); in data set [14], 2 µg/mL (≈ 4.43 µM). In addition, the MIC in data set [15] stood at 0.5 µg/mL (≈ 1.11 µM); in [16], 0.5 µg/mL (≈ 1.11 µM); in data set [17], 8 µg/mL (≈ 17.7 µM); in [18] it was 2 µg/mL (≈ 4.43 µM).
